Source: PubChem
Hits are enriched below; roughly 6.4% of the tested compounds scored in any of these assays.
MPTP block: mitochondrial permeability transition pore inhibitors, primary screen, biochemical, isolated mouse mitochondria, absorbance; Ca2+ swelling absorbance, 30 min; inhibition, % at 10 µM; 360,000 compounds, 1.4% hits;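 active = inhibition of 50% or more, scaled per plate between neutral and stimulator controls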;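 note: 0% = DMSO wells given calcium and 100% = 1 mM EGTA wells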
TbMetRS inhib: T. brucei MetRS inhibitors, primary screen, biochemical, luminescence | methionyl-tRNA synthetase (Trypanosoma brucei brucei) | purified T. brucei MetRS, ATP depletion, Kinase-Glo luminescence | inhibition, % at 11.9 µM | 360,000 compounds, 0.4% hits | AID 624268, 2012;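 active = inhibition above a per-plate cutoff of the control wells' mean inhibition plus 3 SD, cut at about 5.5% in these data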;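 note: 0% = DMSO wells median and 100% = median of wells with control inhibitor compound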
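Measured by: Kinase-Glo luciferase luminescence reporting remaining unconsumed ATP. Material: purified T. brucei MetRS enzyme. Doses: 11.9 µM compound single dose, 0.9% DMSO. Medium: HEPES buffer containing pyrophosphatase, BSA, spermine, DTT. Times: 15 min preincubation, 2 h reaction, all 25 °C. Reagent: methionine, ATP and bulk E. coli tRNA.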
NR3A LBD binder: binders of NR3A ligand-binding domain, primary screen, biophysical, differential scanning fluorimetry, uHTS; NR3A LBD differential scanning fluorimetry, Tm shift; 0% = protein alone, 100% = glycine-bound protein; Tm shift relative to glycine control, % at 25 µM; 340,000 compounds, 2.5% hits; Glutamate receptor ionotropic, NMDA 3A (GRIN3A) ligand-binding domain;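 active = melting temperature shift of at least 10% of the positive control shift, at one fixed dose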
WT yeast gro inh: growth inhibition of WT strain, primary screen, mitochondrial fusion inhibitor project, WT and mutant strains, chemical genetic; 190,000 compounds, 2.1% hits; inhibition, % at 10 µM; mitochondrial fusion phenotypic screen; in the data active = inhibition above about 58%; tested in S. cerevisiae
CHOP inhibitor: inhibitors of CHOP promoter induction, primary screen, cell-based, unfolded protein response, luciferase reporter; inhibition, % at 10 µM; CHO-K1 CHOP-promoter luciferase, tunicamycin-induced, 15-18 h; 220,000 compounds, 3.8% hits;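 active = compounds that reduced the stress-induced luciferase reporter signal by more than about 70% of percent inhibition, limit read from the data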;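 note: 0% = tunicamycin plus vehicle and 100% = wells without tunicamycin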
EBV gp42 block: Epstein-Barr virus gp42 inhibitors, primary screen, biochemical, uHTS, fluorescence polarization. Glycoprotein 42 (Epstein-Barr virus (strain AG876)), Q1HVG2. Fluorescence polarization binding assay, mP read-out. inhibition, % (tested at 21.74 µM). 220,000 compounds, 0.42% hits; in the data active = inhibition above about 50%
Target sequence (Q1HVG2 whole entry, looked up): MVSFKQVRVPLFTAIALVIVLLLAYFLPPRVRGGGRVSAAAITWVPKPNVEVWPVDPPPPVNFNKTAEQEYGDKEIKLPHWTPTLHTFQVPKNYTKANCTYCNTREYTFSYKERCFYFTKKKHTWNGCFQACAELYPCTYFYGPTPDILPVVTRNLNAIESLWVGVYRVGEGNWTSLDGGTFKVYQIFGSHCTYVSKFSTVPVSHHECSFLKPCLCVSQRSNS
* marks the source's active call; other numbers are inactive results; . = no result given.

SMILES | MPTP block | TbMetRS inhib | NR3A LBD binder | WT yeast gro inh | CHOP inhibitor | EBV gp42 block
CCc1nnc(NC(=O)CCc2ccc(C)o2)s1 | -1.9 | 0.4 | 6.7 | 6.2 | 75.3* | 7.8
CC(O)CNc1nc2c(c(=O)n(C)c(=O)n2C)n1Cc1cccc(C(F)(F)F)c1 (stereo not drawn) | 0.0 | -2.1 | -4.1 | 7.7 | 7.1 | -2.8
CCOC(=O)c1c(NC(=O)COC(=O)Cn2c(C)nc3ccccc32)sc2c1CCCC2 | 2.2 | 0.0 | -12.2 | -0.8 | 73.8* | -2.6
C[C@]12c3[nH]c4ccccc4c3CCN1C(=O)C(CC(=O)NCCCn1ccnc1)C[C@@H]2C(=O)N1CCOCC1 (stereo partly drawn) | 2.7 | -0.1 | -2.8 | . | . | .
COc1ccc(CCNC(=O)c2nn(C)cc2Cl)cc1 | -0.7 | 0.5 | -5.1 | 0.7 | 55.8 | -8.9
COc1ccc(-n2c(C)cc(/C=C3\SC(=S)N(Cc4ccco4)C3=O)c2C)cc1 | 2.3 | 0.8 | 1.7 | 14.9 | 13.8 | 80.0*
COc1ccccc1NS(=O)(=O)c1ccc(/C=C/C(=O)N2CCN(C(C)=O)CC2)cc1 | -1.1 | -0.5 | -1.6 | . | . | .
COc1ccc(C(=O)Nc2cccc(NC(=O)c3cccs3)c2)cc1OC | 0.1 | -0.4 | 6.4 | . | . | .
O=C1Nc2cc(Cl)cnc2N2CCCC12 (stereo not drawn) | 1.3 | 0.3 | -2.1 | 15.8 | 30.2 | 72.5*
COC(=O)c1ccccc1NC(=O)CSc1nnc(C(CO)NC(=O)c2ccccc2)n1C (stereo not drawn) | -0.9 | -1.7 | -0.5 | -11.0 | 19.8 | -3.7
CSc1cccc(NC(=O)c2ccc(NC3=NC4CS(=O)(=O)CC4S3)cc2)c1 (stereo not drawn) | -1.8 | 0.7 | 27.9* | . | . | .
CCOC(=O)c1c(NC(=O)CSc2nnc(N)s2)sc(C)c1-c1ccc(C)cc1 | 8.8 | -0.5 | -11.1 | 78.0* | 58.3 | -15.8
Oc1nc(Nc2ccccc2)sc1/C=C1\C=Nc2ccccc21 | 13.0 | 3.3 | 27.4* | . | 10.0 | -8.7
NNc1nc2ccc(Cl)cc2s1 | 3.1 | 0.4 | -3.7 | 36.2 | -14.0 | -1.8
CC(=O)Nc1cc(-c2ccc(N3CCN(C)CC3)cc2)cn2c(-c3ccc(F)c(Cl)c3)cnc12 | 0.6 | -0.3 | . | . | . | .
N#CC1=C(N)OC2=C(CC/C2=C\c2ccc(F)cc2)C1c1ccc(F)cc1 (stereo not drawn) | . | . | . | -34.6 | 79.0* | 61.4*
C[C@H](C[C@H](O)[C@H]1OC1(C)C)C1=C2C[C@H](O)C3[C@@]4(C)CCC(=O)C(C)(C)C4CC[C@]3(C)[C@@]2(C)CC1 (stereo partly drawn) | -2.3 | 0.0 | -4.4 | . | . | .
NS(=O)(=O)c1ccc(NC(=O)/C=C/c2ccccc2[N+](=O)[O-])cc1 | 0.1 | -0.4 | 5.0 | -6.0 | 10.5 | -2.3
N#C/C(=C/c1ccc(-c2cccc([N+](=O)[O-])c2)o1)C(=O)Nc1nc(-c2cccs2)cs1 | 3.5 | 0.1 | 22.8* | . | . | .
C#CCn1c(=NC(=O)c2cc(Cl)sc2Cl)sc2cc(S(N)(=O)=O)ccc21 | 2.8 | -1.2 | 31.2* | 23.1 | -25.7 | -10.0
FC(F)(F)c1cc(-c2ccccc2)nc(NCc2cccs2)n1 | 2.7 | -0.8 | -30.4 | 70.2* | 75.2* | 13.2
CN(Cc1ccccc1)c1ncnc2c1cnn2-c1ccccc1 | -1.4 | -0.8 | -0.3 | 14.4 | 56.7 | -0.5
Cc1ccc(C=NNC(=O)C(=O)Nc2ccc(Cl)c([N+](=O)[O-])c2)cc1 | -3.3 | -0.7 | . | . | . | .
COc1ccc(-c2cccc(NS(=O)(=O)c3cc([N+](=O)[O-])ccc3C)c2)nn1 | -1.1 | 0.1 | 2.6 | . | . | .
CCOC(=O)c1ccc(S(=O)(=O)NCC(c2ccc(N(C)C)cc2)c2c[nH]c3ccccc23)cc1 (stereo not drawn) | 6.3 | 0.4 | 15.8* | 23.1 | 67.2 | -7.5
SMILES | MPTP block | TbMetRS inhib | NR3A LBD binder | WT yeast gro inh | CHOP inhibitor | EBV gp42 block
NC(=O)C1CCN(C(=O)COCc2cc(-c3ccc4c(c3)OCO4)on2)CC1 | -2.8 | -0.2 | 0.8 | . | . | .
COc1ccc(-n2nc(C(=O)Nc3nc4ccc(OC)cc4s3)c3ccccc3c2=O)c(OC)c1 | . | . | . | 18.2 | 87.9* | -9.2
CCN1CCN(Cc2ccc(NC(=O)Nc3cccs3)cc2)CC1 | -7.9 | 0.6 | 0.6 | 8.5 | 14.1 | -15.6
CCC(C)NC(=O)c1ccc(CSCc2cccc(F)c2)o1 (stereo not drawn) | -1.6 | -0.5 | -1.6 | 6.5 | 45.7 | 109.5*
Cc1cccc(C)c1OCCN1CCCC1 | -0.4 | 0.4 | 0.2 | . | . | .
O=C(N/N=C/c1cccnc1)c1ccc(Cl)c(Cl)c1 | 0.7 | 0.0 | 13.9* | . | . | .
CC(C)OCCCNC(=O)c1ccc(CS(=O)(=O)Cc2ccccc2F)o1 | 1.2 | 0.2 | 3.8 | -12.7 | -18.8 | -18.9
COc1ccc(-c2cc(-c3ccc(F)cc3)nc(N3CCN(C)CC3)n2)cc1 | -7.3 | 0.3 | 1.9 | 36.2 | 86.7* | 5.5
Clc1ccc(Cn2ncc3c(NCc4ccccc4)ncnc32)c(Cl)c1 | . | . | . | 2.3 | 81.0* | 14.0
CC(NC(=O)/C(=C/c1ccc(OC(F)F)cc1)c1ccccc1)c1ccccc1 (stereo not drawn) | 18.1 | -0.9 | -3.9 | 65.3* | 38.5 | 3.6
CN(CC(=O)Nc1c(Cl)cccc1Cl)C(=O)CNC(=O)c1sc2ccccc2c1Cl | -0.6 | -0.1 | 18.8* | . | . | .
COc1ccc(S(=O)(=O)N2CCOCC2)cc1NC(=O)COc1ccc(C)cc1 | 1.1 | -0.1 | 17.6* | . | . | .
Cc1ccc2ccccc2c1NC(=O)Cn1nnc(-c2cccnc2)n1 | -1.2 | -0.6 | -1.5 | -10.5 | 9.1 | -11.9
COc1ccc(/C(C)=N/NC(=S)NCCc2ccccc2)c(O)c1 | 6.9 | -0.4 | 23.4* | . | . | .
CCOC(=O)[C@]12CCCC=C1N(Cc1ccc(Cl)cc1Cl)C(=O)[C@H](CC(=O)N1CCC(c3ccccc3)CC1)C2 | 0.0 | -0.4 | . | . | . | .
Nc1nc(-c2ccco2)c(-c2ccco2)s1 | -1.6 | -1.1 | -0.6 | 2.1 | 6.5 | -12.8
COc1ccc(CCNC(=O)CN2CCN(c3ccccc3Cl)CC2)cc1 | -2.1 | -0.5 | 3.5 | 18.0 | 18.6 | -11.7
COCCC1CCCCN1C(=O)c1cc(COc2ccc(C)nc2)on1 (stereo not drawn) | 0.3 | -0.1 | -1.1 | . | . | .
O=C(/C=C/c1ccc([N+](=O)[O-])cc1)NC1CC2CCC1C2 (stereo not drawn) | 0.0 | 0.0 | -2.1 | 20.3 | 9.9 | 0.6
O=C1c2ccccc2C(=O)N1N(c1ccccc1)c1ccccc1 | 1.2 | -0.4 | 16.3* | . | . | .
COc1ccc(N2CCN(CCNC(=O)c3ccc4c(c3)[nH]c(=S)n3c5ccccc5nc43)CC2)cc1 | 2.2 | 0.2 | 0.9 | -0.5 | -29.4 | -15.2
O=C(Nc1ccccc1F)C(=Cc1sc(N2CCOCC2)nc1-c1ccccc1)C(=O)Nc1ccccc1F | 2.8 | -0.4 | 1.3 | -2.0 | 48.4 | 61.6*
